Data set [1] relates to E. faecalis ATCC33186. Briefly: MIC, microbroth dilution in Mueller-Hinton broth. The conditions noted are these: Enterococcus faecalis, ATCC33186, read-out: MIC EF. The data set is classed as cell-based. The method in brief:
(§1)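 CLSI broth microdilution in cation-adjusted Mueller-Hinton broth. Inocula were grown from MH agar colonies in MH broth, with a final inoculum of 10^5 CFU/ml. Test compound final range was 200–0.2 µg/ml, incubated 37°C for 18–20 h. MIC was the lowest concentration preventing visible growth. Runs were at least duplicate, and the mean MIC was reported.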
Background: Dilution methods test growth across graded concentrations, often in twofold steps.

The test system of data set [2] is S. pyogenes ATCC700294. Description: MIC, microbroth dilution in Mueller-Hinton broth. The conditions noted are these: Streptococcus pyogenes, ATCC700294, read-out: MIC SPy. The data set is classed as cell-based. The method in brief: as §1
Data set [3] concerns S. pneumoniae R6. Description: MIC, microbroth dilution in Mueller-Hinton broth. The data set is classed as cell-based. The conditions noted are these: Streptococcus pneumoniae, R6, read-out: MIC SP. The method in brief: as §1
Data set [4] relates to B. anthracis sterne. Briefly: microbe, parasite or virus in culture. The data set is classed as cell-based. The conditions noted are these: Bacillus anthracis, read-out: MIC BA.
In data set [5] the test system is B. subtilis ATCC23857. Briefly: MIC, microbroth dilution in Mueller-Hinton broth. The conditions noted are these: Bacillus subtilis, ATCC23857, read-out: MIC BS. The data set is classed as cell-based. Put shortly: as §1
The subject of data set [6] is S. aureus -ATCC29213 (MSSA). Description: MIC, microbroth dilution in Mueller-Hinton broth. The data set is classed as cell-based. The conditions noted are these: Staphylococcus aureus, read-out: MIC MSSA. Put shortly: as §1
For data set [7], the system named is S. aureus NRS 70 (MRSA). Briefly: MIC, microbroth dilution in Mueller-Hinton broth. The data set is classed as cell-based. The conditions noted are these: Staphylococcus aureus, MRSA|NRS70, read-out: MIC MRSA. The method in brief: as §1
Data set [8] concerns E. coli BW25113. Description: MIC, microbroth dilution in Mueller-Hinton broth. The data set is classed as cell-based, Escherichia coli. The conditions noted are these: for MIC EC MH+BP/CCCP / MIC EC +: E. coli BW25113; for MIC EC MH+BP/CCCP: MH broth with 30 µg/ml 2,2′-bipyridyl and 50 µg/ml CCCP; for MIC EC +: with clavulanic acid (6µg/ml); for MIC: Escherichia coli.
Data set [9] has as its system E. coli BW25113 ΔtolC derivative JW5503-1. Description: MIC, microbroth dilution in Mueller-Hinton broth. The data set is classed as cell-based, Escherichia coli. The conditions noted are these: for MIC: Escherichia coli.
The test system of data set [10] is P. vulgaris ATCC 33420. Briefly: MIC, microbroth dilution in Mueller-Hinton broth. The data set is classed as cell-based. The conditions noted are these: Proteus vulgaris, ATCC33420, read-out: MIC PV.
The test system of data set [11] is P. mirabilis ATCC 25933. Description: MIC, microbroth dilution in Mueller-Hinton broth. The data set is classed as cell-based. The conditions noted are these: Proteus mirabilis, ATCC25933, read-out: MIC PM.
Data set [12] deals with P. aeruginosa PA01. Briefly: MIC, microbroth dilution in Mueller-Hinton broth. The data set is classed as cell-based, Pseudomonas aeruginosa. The conditions noted are these: for MIC PA +: with clavulanic acid (6µg/ml); for MIC: Pseudomonas aeruginosa.
Data set [13] deals with E. coli BW25113 ΔampC derivative JW4111-2. The data set is classed as cell-based, Escherichia coli.
The conditions of data set [14]: cited from earlier work.

≈ marks a conversion by molar mass, not a printed value. Like-named read-outs stand apart in the source and are kept apart here.

As to `CC1(C)S[C@@H]2[C@H](NC(=O)[C@H](N)c3ccccc3)C(=O)N2[C@H]1C(=O)O` [ampicillin, reference compound], the MIC is 3.13 µg/mL (≈ 8.96 µM) in data set [1]; below 0.2 µg/mL in data set [2]; below 0.2 µg/mL in data set [3]; below 0.2 µg/mL in data set [4]; below 0.2 µg/mL in [5]; below 0.2 µg/mL in data set [6]. Also, the MIC in data set [7] is 50 µg/mL (≈ 143 µM); in data set [8] (BW25113, read-out: MIC EC, E. coli BW25113, Mueller-Hinton broth (Table 2)), 3.13 µg/mL (≈ 8.96 µM); in data set [10], 100 µg/mL (≈ 286 µM); in data set [11], 3.13 µg/mL (≈ 8.96 µM); in data set [12] (PA01, read-out: MIC PA) it was above 200 µg/mL; in data set [12] (PA01, read-out: MIC PA MH) it was above 200 µg/mL. Moreover, the MIC in data set [12] (PA01, read-out: MIC PA MH+BP) was above 200 µg/mL; in data set [12] (PA01, read-out: MIC PA MH+CCCP), above 200 µg/mL; in [12] (PA01, read-out: MIC PA −), above 200 µg/mL. For the same compound, the “MIC EC MH+BP/CCCP” value in data set [8] was 0.78 µg/mL (≈ 2.23 µM). Also, the “MIC EC +” value in data set [8] turned out to be 1.56 µg/mL. The “MIC ECΔtolC MH+BP/CCCP” value in data set [9] ({}) came to 0.39 µg/mL (≈ 1.12 µM). Further, the “MIC ECΔtolC MH+CCCP” value in data set [9] ({}) was found to be 1.56 µg/mL (≈ 4.46 µM). The “MIC PA” value in data set [12] (P. aeruginosa PA01, Mueller-Hinton broth (Table 2)) is above 200 µg/mL. Moreover, the “MIC PA +” value in data set [12] (P. aeruginosa PA01) turned out to be 100 µg/mL. In addition, the “MIC ECΔampC +” value in [13] was 1.56 µg/mL.

Turning to `O=C(N[C@H]1COC(=O)[C@@H](NC(=O)c2cccc(O)c2O)COC(=O)[C@@H](NC(=O)c2cccc(O)c2O)COC1=O)c1cccc(O)c1O` [enterobactin], in data set [14] (E. coli enterobactin, ref [42]), the pM is reported as 35.6.

Regarding `CCN1CCN(C(=O)N[C@@H](C(=O)N[C@@H]2C(=O)N3[C@@H]2SC(C)(C)[C@@H]3C(=O)O)c2ccccc2)C(=O)C1=O` [piperacillin, reference compound], the MIC in data set [1] is 3.13 µg/mL (≈ 6.05 µM); in [2], below 0.2 µg/mL; in data set [3] it was below 0.2 µg/mL; in data set [4], 0.39 µg/mL (≈ 0.754 µM); in data set [5], 0.39 µg/mL (≈ 0.754 µM); in data set [6], below 0.2 µg/mL. Further, the MIC in data set [7] was 25 µg/mL (≈ 48.3 µM); in [8] (BW25113, read-out: MIC EC MH+BP) it was 1.56 µg/mL (≈ 3.01 µM); in data set [9] (BW25113, read-out: MIC ECΔtolC) it was 1.56 µg/mL (≈ 3.01 µM); in data set [9] (BW25113, read-out: MIC ECΔtolC MH), 0.09 µg/mL (≈ 0.174 µM); in data set [9] (BW25113, read-out: MIC ECΔtolC MH+BP), 0.09 µg/mL (≈ 0.174 µM); in [10], 1.56 µg/mL (≈ 3.01 µM). The MIC in data set [11] was determined as 0.19 µg/mL (≈ 0.367 µM); in data set [12] (PA01, read-out: MIC PA MH+CCCP) it was 3.13 µg/mL (≈ 6.05 µM); in data set [13] (Escherichia coli, BW25113, read-out: MIC ECΔampC −), 1.56 µg/mL (≈ 3.01 µM). Also, the “MIC EC MH+BP/CCCP” value in [8] is 0.78 µg/mL (≈ 1.51 µM). Besides, the “MIC EC +” value in data set [8] came to 3.13 µg/mL. For the same compound, in [12] (P. aeruginosa PA01, MH broth with 30 µg/ml 2,2′-bipyridyl and 50 µg/ml CCCP), the “MIC PA MH+BP/CCCP” value is 3.13 µg/mL (≈ 6.05 µM). Also, in data set [12] (P. aeruginosa PA01), the “MIC PA +” value came out at 3.13 µg/mL. In [13], the “MIC ECΔampC +” value worked out at 1.56 µg/mL.

A word on the Kd: it is the equilibrium constant for the complex coming apart. For the compound `CN1[C@@H]([C@H]2CSC(c3ccccc3O)=N2)SC[C@H]1C(=O)O` [pyochelin], the pM in [14] (pyochelin, ref [43], [44]) was 6. Moreover, the Kd in [14] (read-out: Kd for iron, pyochelin, ref [43], [44]) is 10 µM.

In the case of pyoverdin, in [14] (P. aeruginosa pyoverdin, ref [45], [46]), the pM is 27.

These data come from paper PMC5116011 (The Journal of antibiotics, 2016).
